Results published in ChEMBL document CHEMBL4354826, “Structure-Based Discovery of SD-36 as a Potent, Selective, and Efficacious PROTAC Degrader of STAT3 Protein” (J Med Chem, 2019).
Active and inactive are the calls of the source. The calls are words filed in the database; no cut-off is given here.

Assays:
[1] = target: Protein cereblon/Signal transducer and activator of transcription 5B (Homo sapiens) (UniProt P51692+Q96SW2); assay: Protac activity at CRBN/STAT5B in human MOLM16 cells assessed as degradation of STAT5B at 0.01 to 10 uM incubated for 4 hrs by Western blot analysis; type: cell-based
How it was run: (§1)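 Molm-16 cells treated 4 h with test compound at 0.01–10 μM, or control compounds at 10 μM. Lysates separated by SDS–PAGE, transferred to PVDF, blocked 1 h in 5% blocker/TBST, probed for each STAT protein, and detected by chemiluminescence.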

[2] = target: Protein cereblon/Signal transducer and activator of transcription 3 (Homo sapiens, UniProt P40763+Q96SW2); assay: Protac activity at CRBN/STAT3 in human MOLM16 cells assessed as degradation of STAT3 at 0.01 to 10 uM incubated for 4 hrs by Western blot analysis; type: cell-based; how it was run: as §1
[3] = target: Protein cereblon/Signal transducer and activator of transcription 1-alpha/beta (Homo sapiens) (UniProt P42224+Q96SW2); assay: Protac activity at CRBN/STAT1 in human SUDHL1 cells assessed as degradation of STAT1 at 0.01 to 10 uM incubated for 18 hrs by Western blot analysis; type: cell-based
How it was run: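 SU-DHL-1 cells treated 18 h with test compound at 0.01–10 μM, or control compounds at 10 μM. Lysates separated by SDS–PAGE, transferred to PVDF, blocked 1 h in 5% blocker/TBST, probed for each STAT protein, and detected by chemiluminescence.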

Mus musculus [4] = assay: In vivo degradation of STAT3 in SCID mouse xenografted with MOLM-16 cells at 50 mg/kg, iv measured upto 72 hrs by Western blot analysis relative to control; type: functional
How it was run: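 SCID mice bearing subcutaneous Molm-16 tumors (3 × 10^6 cells in Matrigel; treated at ~150 mm3) given a single intravenous dose in 10% PEG400 + 90% PBS, or vehicle. Tumors harvested at time points. Lysates immunoblotted for total STAT3 and pSTAT3 Y705, compared with vehicle control.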

[5] = Antitumor activity against human MOLM16 cells xenografted in […] mouse assessed as tumor regression at 25 or 50 mg/kg, iv administered 3 times per week for 3 weeks; type: functional
Mus musculus [6] = assay: In vivo degradation of STAT3 in CD1 mouse at 25 mg/kg, iv measured upto 48 hrs by Western blot analysis; type: functional, organism-based
How it was run: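 Female CD-1 mice given a single intravenous dose in 10% PEG400 + 90% PBS, or vehicle. Euthanized at set time points. Spleen harvested and lysates immunoblotted for STAT3.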

Sequence of Protein cereblon/Signal transducer and activator of transcription 5B (Homo sapiens) (P51692 whole entry, looked up): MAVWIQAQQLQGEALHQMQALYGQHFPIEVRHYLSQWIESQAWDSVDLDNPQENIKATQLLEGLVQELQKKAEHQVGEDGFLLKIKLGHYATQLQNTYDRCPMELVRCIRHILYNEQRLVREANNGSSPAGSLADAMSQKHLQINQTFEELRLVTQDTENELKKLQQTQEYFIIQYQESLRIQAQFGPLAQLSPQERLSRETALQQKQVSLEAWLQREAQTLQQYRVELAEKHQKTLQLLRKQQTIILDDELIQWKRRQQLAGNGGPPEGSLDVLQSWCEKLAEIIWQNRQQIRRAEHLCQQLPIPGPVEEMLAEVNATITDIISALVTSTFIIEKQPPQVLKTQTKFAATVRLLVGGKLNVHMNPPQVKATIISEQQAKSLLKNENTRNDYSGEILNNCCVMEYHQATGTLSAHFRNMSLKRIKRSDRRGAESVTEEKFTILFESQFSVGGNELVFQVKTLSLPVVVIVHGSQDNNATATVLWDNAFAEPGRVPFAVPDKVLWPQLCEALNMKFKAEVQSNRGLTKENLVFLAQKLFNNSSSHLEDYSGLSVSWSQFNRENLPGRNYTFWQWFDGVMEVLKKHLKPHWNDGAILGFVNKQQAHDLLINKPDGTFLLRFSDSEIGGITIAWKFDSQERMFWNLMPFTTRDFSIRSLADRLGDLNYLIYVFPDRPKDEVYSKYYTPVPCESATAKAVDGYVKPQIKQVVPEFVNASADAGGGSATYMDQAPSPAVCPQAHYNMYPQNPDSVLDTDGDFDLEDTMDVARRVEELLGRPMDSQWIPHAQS
Sequence of Protein cereblon/Signal transducer and activator of transcription 5B (Homo sapiens) (Q96SW2 whole entry, looked up): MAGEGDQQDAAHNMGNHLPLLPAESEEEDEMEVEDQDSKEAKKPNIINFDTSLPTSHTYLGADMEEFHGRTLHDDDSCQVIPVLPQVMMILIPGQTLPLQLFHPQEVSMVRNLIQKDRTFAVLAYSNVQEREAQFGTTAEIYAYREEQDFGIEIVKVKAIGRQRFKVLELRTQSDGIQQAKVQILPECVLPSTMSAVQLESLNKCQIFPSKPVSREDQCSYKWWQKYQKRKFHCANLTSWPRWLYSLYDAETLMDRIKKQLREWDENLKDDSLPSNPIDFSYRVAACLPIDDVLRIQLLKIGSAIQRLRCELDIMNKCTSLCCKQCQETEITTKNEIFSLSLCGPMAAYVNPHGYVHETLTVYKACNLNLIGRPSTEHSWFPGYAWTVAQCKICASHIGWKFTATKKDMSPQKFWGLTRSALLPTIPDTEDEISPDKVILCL
Sequence of Protein cereblon/Signal transducer and activator of transcription 3 (P40763 2-770 limits assumed): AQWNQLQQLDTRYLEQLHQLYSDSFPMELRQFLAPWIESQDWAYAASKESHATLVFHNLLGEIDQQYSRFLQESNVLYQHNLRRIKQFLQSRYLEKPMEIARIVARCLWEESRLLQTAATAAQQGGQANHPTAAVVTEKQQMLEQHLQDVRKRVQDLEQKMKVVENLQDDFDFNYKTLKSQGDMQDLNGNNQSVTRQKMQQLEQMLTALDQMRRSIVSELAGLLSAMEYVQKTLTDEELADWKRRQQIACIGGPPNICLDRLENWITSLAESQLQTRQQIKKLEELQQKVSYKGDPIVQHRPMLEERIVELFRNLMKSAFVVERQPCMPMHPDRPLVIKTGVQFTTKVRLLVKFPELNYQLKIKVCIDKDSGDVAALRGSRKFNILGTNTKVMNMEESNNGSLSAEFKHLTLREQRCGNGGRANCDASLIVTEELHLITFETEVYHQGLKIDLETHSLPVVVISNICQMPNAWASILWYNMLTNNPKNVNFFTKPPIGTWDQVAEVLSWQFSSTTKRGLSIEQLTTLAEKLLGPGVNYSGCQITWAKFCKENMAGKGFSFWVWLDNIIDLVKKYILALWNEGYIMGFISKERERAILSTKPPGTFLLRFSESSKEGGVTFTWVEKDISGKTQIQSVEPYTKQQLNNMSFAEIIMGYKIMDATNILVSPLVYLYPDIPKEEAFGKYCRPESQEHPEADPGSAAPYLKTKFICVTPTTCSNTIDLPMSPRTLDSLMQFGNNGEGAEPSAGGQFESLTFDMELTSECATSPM
Sequence of Protein cereblon/Signal transducer and activator of transcription 3 (Q96SW2 whole entry partner): as the sequence (Q96SW2 whole entry, looked up) above

NC(=O)CC[C@H](NC(=O)[C@@H]1CC[C@@H]2CCN(C(=O)CCCCCC#Cc3cccc4c3CN(C3CCC(=O)NC3=O)C4=O)C[C@H](NC(=O)c3cc4cc(C(F)(F)P(=O)(O)O)ccc4[nH]3)C(=O)N21)C(=O)NC(c1ccccc1)c1ccccc1 (stereo partly specified)
Activity [1]: inactive | Activity [2]: Active | Activity [3]: inactive | Activity (Mus musculus [4]): >95% | Activity [5]: 100% | Activity (Mus musculus [6]): Active
